The Ki is a dissociation constant, usually derived from enzyme kinetics or from competition with a known ligand. A high value points to lower affinity.

T1 sequence (P61169 whole entry): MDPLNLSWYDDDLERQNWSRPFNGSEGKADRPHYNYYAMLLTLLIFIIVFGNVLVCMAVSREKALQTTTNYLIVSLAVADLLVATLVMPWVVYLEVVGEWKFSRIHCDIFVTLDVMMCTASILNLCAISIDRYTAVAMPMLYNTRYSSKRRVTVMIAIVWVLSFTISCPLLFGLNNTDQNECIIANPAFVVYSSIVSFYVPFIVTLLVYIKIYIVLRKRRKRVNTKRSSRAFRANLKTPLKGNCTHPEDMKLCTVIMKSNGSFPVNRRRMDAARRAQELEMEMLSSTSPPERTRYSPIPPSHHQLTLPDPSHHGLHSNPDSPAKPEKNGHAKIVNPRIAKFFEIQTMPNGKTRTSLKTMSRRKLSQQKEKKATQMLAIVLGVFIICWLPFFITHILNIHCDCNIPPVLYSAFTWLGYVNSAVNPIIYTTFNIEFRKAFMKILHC

The first experiment has as its target T1, D(2) dopamine receptor (Rattus norvegicus, UniProt P61169). The experiment is described as follows: Affinity towards dopamine receptor D2 was determined by competition studies using [3H]sulpiride in rat striatum. Format: tissue-based. An outline of the steps:
(§1)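 Competition binding values reported as mean ± SEM of triplicate determinations, with some entries from N = 3, 4, 6 or 7 determinations.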
Compound `CN(C)CCCCCCCCOc1ccc2oc(-c3ccccc3)cc(=O)c2c1` returned a Ki of 2.8 µM. As to `CN(C)CCCCOc1ccc2oc(-c3ccccc3)cc(=O)c2c1`, the Ki came to 4.2 µM. In turn, `O=c1cc(C2CCCCC2)oc2ccc(OCCCCCCN3CCOCC3)cc12` displayed a Ki of 14 µM. For the compound `O=c1cc(C2CCCC2)oc2ccc(OCCCCCCN3CCCCC3)cc12`, the Ki turned out to be 3.2 µM.

`O=c1cc(-c2ccccc2)oc2cc(OCCCCN3CCC(O)CC3)ccc12` returned a Ki of 1 µM. `CC1CCN(CCCCCCOc2ccc3oc(-c4ccccc4)cc(=O)c3c2)CC1`: affinity was put at a Ki of 0.57 µM. This Ki lies about 1.8-fold lower than the previous one. On the same count and under the same terms, the value for `O=c1cc(-c2ccncc2)oc2ccc(OCCCCCCN3CCCCC3)cc12` was 1.8 µM. Compound `O=c1cc(-c2ccccc2)oc2c(OCCCCCCN3CCC(O)CC3)cccc12` showed a Ki of 0.94 µM.

As to `O=c1cc(-c2ccccc2)oc2cc(OCCCCCCCCN3CCC(O)CC3)ccc12`, affinity was put at a Ki of 2.8 µM. In turn, `CN(C)CCCCCCCCCOc1ccc2oc(-c3ccccc3)cc(=O)c2c1` had a Ki of 2.2 µM. Compound `O=c1cc(-c2cccs2)oc2ccc(OCCCCCCN3CCCCC3)cc12` registered a Ki of 1.4 µM.

Regarding `CN(C)CCCCCCCCCCOc1ccc2oc(-c3ccccc3)cc(=O)c2c1`, the affinity corresponds to a Ki of 2.7 µM. This Ki is about 1.9-fold higher than that of the compound before. `CN(C)CCOc1ccc2c(=O)cc(-c3ccccc3)oc2c1`: the Ki came out at 13 µM. The compound `O=c1cc(-c2ccccc2Cl)oc2ccc(OCCCCCCN3CCCCC3)cc12` came in with an inhibition constant Ki of 2.2 µM.

`CN(C)CCCCCCCOc1ccc2oc(-c3ccccc3)cc(=O)c2c1`: the Ki is 12 µM. Against the preceding compound, the Ki is about 5.5-fold higher. Still for that read-out and setting: the value for `O=c1cc(C2CCC2)oc2ccc(OCCCCCCN3CCCCC3)cc12` was 5.5 µM; that for `COc1c(-c2ccccc2)oc2ccc(OCCCCCCN3CCC(O)CC3)cc2c1=O` was 2.6 µM.

`O=c1cc(-c2ccccc2)oc2ccc(OCCCCN3CCC(O)CC3)cc12`: the Ki is 6.8 µM. On to `O=c1cc(-c2ccccc2)oc2ccc(OCCCCCN3CCC(O)CC3)cc12`, for which the Ki is 5.1 µM.

In the case of `O=c1cc(-c2ccccc2)oc2ccc(OCCCN3CCC(O)CC3)cc12`, the inhibition constant (Ki) worked out at 3.4 µM. As for `O=c1cc(-c2ccccc2)oc2cccc(OCCCCCCCN3CCC(O)CC3)c12`, the inhibition constant Ki was found to be 2.4 µM. `CN(C)CCCCCOc1ccc2oc(-c3ccccc3)cc(=O)c2c1`: the Ki came to 8.2 µM.

Consider `O=c1cc(-c2ccccc2)oc2cc(OCCCCCCCN3CCC(O)CC3)ccc12`, for which the Ki stood at 4 µM. On to `O=c1cc(-c2cccnc2)oc2ccc(OCCCCCCN3CCCCC3)cc12`, for which the Ki came to 2.3 µM. Against the preceding compound, the Ki is about 1.7-fold lower. In turn, `O=c1cc(-c2ccccc2)oc2ccc(OCCCCCCN3CCC(O)CC3)cc12` returned a Ki of 3.7 µM. The compound `CC(C)Cc1cc(=O)c2cc(OCCCCCN3CCC(O)CC3)ccc2o1` yielded a Ki of 13 µM. Compared with the last compound, the Ki is about 3.5-fold higher. `O=c1cc(-c2ccccc2)oc2ccc(OCCCCCCN3CCNCC3c3ncccn3)cc12` (stereo not given) had an inhibition constant Ki of 1.3 µM. Compared with the last compound, the Ki is about 10-fold lower. Take `O=c1cc(-c2ccccc2)oc2ccc(OCCCCCCCCN3CCC(O)CC3)cc12`: the Ki was determined as 8.9 µM.

`O=c1cc(-c2ccccc2)oc2ccc(OCCCCCCCN3CCC(O)CC3)cc12` registered a Ki of 6.5 µM. On the same count and under the same terms, as for `O=c1cc(-c2ccccc2)oc2ccc(OCCCCCCN3CCC(CCO)CC3)cc12`, the figure is 2.7 µM; as for `O=c1cc(-c2ccccc2)oc2cc(OCCCCCCN3CCC(O)CC3)ccc12`, 6 µM; as for `O=c1cc(-c2ccccc2)oc2cc(OCCCCCN3CCC(O)CC3)ccc12`, 5.9 µM.

Compound `Cc1c(C2CCCCC2)oc2ccc(OCCCCCCN3CCC(O)CC3)cc2c1=O` had a Ki of 4.7 µM. This Ki and that of the compound before are within 1.5-fold of each other.

`O=c1cc(-c2ccccc2)oc2ccc(OCCCCCCN3CCCC(O)C3)cc12` (stereo not given) showed a Ki of 5.5 µM.

On to `O=c1cc(-c2ccccc2)oc2ccc(OCCCCCCN3CCCC3)cc12`, for which the Ki stood at 2.3 µM. `O=c1cc(C2CCCCC2)oc2ccc(OCCCCCCN3CCCCC3)cc12` had a Ki of 7.7 µM.

The compound `CN(C)CCOc1ccc2oc(-c3ccccc3)cc(=O)c2c1` had an inhibition constant Ki of 4.5 µM.

A further experiment deals with T1, D(2) dopamine receptor. The experiment can be described thus: Affinity towards dopamine receptor D2 site was determined by competition studies using [3H]sulpiride in rat striatum. It counts as tissue-based. An outline of the steps:
as §1
In turn, `COc1ccc(-c2cc(=O)c3cc(OCCCCCCN4CCC(O)CC4)ccc3o2)cc1` had a Ki of 3.7 µM. With `O=c1cc(-c2ccccc2)oc2ccc(OCCCCCCN3CCC(n4c(O)nc5ccccc54)CC3)cc12`, the Ki is 0.22 µM. Compared with the last compound, the Ki is about 17-fold lower.

Regarding `O=c1cc(-c2ccccc2Cl)oc2ccc(OCCCCCCN3CCC(O)CC3)cc12`, affinity was put at a Ki of 4.1 µM.

`O=c1cc(-c2ccccc2)oc2ccc(OCCCCCCN3CCC(O)(c4ccc(Cl)cc4)CC3)cc12` showed a Ki of 0.99 µM. On the same count and under the same terms, the value for `O=c1cc(-c2ccncc2)oc2ccc(OCCCCCCN3CCC(O)CC3)cc12` was 6.9 µM; that for `O=c1cc(-c2ccccc2)oc2ccc(OCCCCCCN3CCN(CCO)CC3)cc12` was 8.3 µM; that for `NCCCCCCOc1ccc2oc(-c3ccccc3)cc(=O)c2c1` was 8.2 µM. Compound `O=c1cc(-c2cccs2)oc2ccc(OCCCCCCN3CCC(O)CC3)cc12` registered an inhibition constant (Ki) of 4 µM. For `O=c1cc(C2CCCCC2)oc2ccc(OCCCCCN3CCC(O)CC3)cc12`, the Ki turned out to be 12 µM. In the case of `O=c1cc(C2CCCC2)oc2ccc(OCCCCCCN3CCC(O)CC3)cc12`, the affinity corresponds to a Ki of 21 µM. This Ki is about 1.8-fold higher than that of the compound before. With `COc1cccc(-c2cc(=O)c3cc(OCCCCCN4CCC(O)CC4)ccc3o2)c1`, the Ki came out at 6.2 µM. This Ki lies about 3.4-fold lower than the previous one.

In turn, `O=c1cc(-c2ccccc2)oc2ccc(OCCCCCCN3CCN(c4ccccn4)CC3)cc12` yielded a Ki of 3 µM. This Ki is about 2.1-fold lower than that of the compound before. The same measure, in the same setting: the value for `COc1ccc(-c2cc(=O)c3cc(OCCCCCN4CCC(O)CC4)ccc3o2)cc1` was 4.2 µM.

`O=c1cc(-c2ccccc2)oc2ccc(OCCCCCCN3CCOCC3)cc12` returned an inhibition constant (Ki) of 18 µM. In turn, `CCN(CC)CCCCCCOc1ccc2oc(-c3ccccc3)cc(=O)c2c1` registered a Ki of 3.6 µM. `O=c1cc(-c2cccc(F)c2)oc2ccc(OCCCCCCN3CCC(O)CC3)cc12` gave a Ki of 11 µM.

`O=c1cc(-c2cccc(Cl)c2)oc2ccc(OCCCCCCN3CCC(O)CC3)cc12`: the affinity, expressed as Ki, was 6.4 µM. Consider `O=c1cc(-c2ccccc2)oc2ccc(OCCCCCCN3CCN(c4ccc(Cl)cc4)CC3)cc12`, for which the affinity corresponds to a Ki of 1.3 µM. `O=c1cc(-c2ccc(F)cc2)oc2ccc(OCCCCCCN3CCC(O)CC3)cc12` gave a Ki of 3.8 µM. Compared with the last compound, the Ki is about 2.9-fold higher. Regarding `O=c1cc(-c2ccccc2)oc2cccc(OCCCN3CCC(O)CC3)c12`, the Ki is 8.4 µM.

Compound `CCOC(=O)C1CCN(CCCCCCOc2ccc3oc(-c4ccccc4)cc(=O)c3c2)CC1` gave a Ki of 2.8 µM. The compound `CN(CCCCCCOc1ccc2oc(-c3ccccc3)cc(=O)c2c1)Cc1ccccc1` came in with a Ki of 1.8 µM. This Ki lies about 1.6-fold lower than the previous one. Still for that read-out and setting: as for `Cc1c(-c2ccccc2)oc2ccc(OCCCCCCN3CCC(O)CC3)cc2c1=O`, the figure is 2.7 µM; as for `CCOC(=O)C1CCCN(CCCCCCOc2ccc3oc(-c4ccccc4)cc(=O)c3c2)C1` (stereo not given), 0.7 µM; as for `CN(CCO)CCCCCCOc1ccc2oc(-c3ccccc3)cc(=O)c2c1`, 4.5 µM. For `CN(C)CCCOc1ccc2oc(-c3ccccc3)cc(=O)c2c1`, the Ki was found to be 3.6 µM. `O=c1cc(-c2ccccc2)oc2ccc(OCCCCCCN3CC=C(c4ccc(Cl)cc4)CC3)cc12` gave a Ki of 1.3 µM.

In turn, `O=C1NCN(c2ccccc2)C12CCN(CCCCCCOc1ccc3oc(-c4ccccc4)cc(=O)c3c1)CC2` showed an inhibition constant Ki of 0.18 µM. With `O=c1cc(-c2ccc(Cl)cc2)oc2ccc(OCCCCCCN3CCC(O)CC3)cc12`, the affinity corresponds to a Ki of 11 µM. For the compound `O=c1cc(-c2cccnc2)oc2ccc(OCCCCCCN3CCC(O)CC3)cc12`, the Ki was found to be 3.8 µM. For the compound `COc1cccc(-c2cc(=O)c3cc(OCCCCCCN4CCC(O)CC4)ccc3o2)c1`, the Ki is 9.5 µM. Against the preceding compound, the Ki is about 2.5-fold higher. In the case of `O=c1cc(-c2ccccc2)oc2cccc(OCCCCN3CCC(O)CC3)c12`, the Ki was determined as 9.5 µM. This lies in the single-digit micromolar range. On the same count and under the same terms, as for `O=c1cc(C2CCC2)oc2ccc(OCCCCCCN3CCC(O)CC3)cc12`, the figure is 14 µM. `O=c1cc(-c2ccccc2)oc2cccc(OCCCCCN3CCC(O)CC3)c12` showed an inhibition constant Ki of 5.1 µM. Regarding `O=c1cc(-c2ccccc2)oc2ccc(OCCCCCCN3CCCCCC3)cc12`, the affinity corresponds to a Ki of 2.3 µM. Compound `O=c1cc(-c2ccccc2)oc2cccc(OCCCCCCN3CCC(O)CC3)c12` yielded a Ki of 6.1 µM. `Cc1c(-c2ccccc2)oc2ccc(OCCC/C=C/CN3CCC(O)CC3)cc2c1=O` returned a Ki of 2.7 µM.

The target of the next experiment is T1, D(2) dopamine receptor. The experiment can be described thus: Affinity towards dopamine D2 site was determined by competition studies using [3H]sulpiride in rat striatum. It counts as tissue-based. An outline of the steps: as §1
With `O=c1cc(-c2ccccc2)oc2ccc(OCCCCCCN3CCCCC3)cc12`, the affinity corresponds to a Ki of 4.5 µM.
